Test results published in ChEMBL document CHEMBL5360543, “Designed multiple ligands for the treatment of type 2 diabetes mellitus and its complications: Discovery of (5-arylidene-4-oxo-2-thioxothiazolidin-3-yl)alkanoic acids active as novel dual-targeted PTP1B/AKR1B1 inhibitors” (Eur J Med Chem, 2023).
Active and inactive are the calls of the source. No cut-off for these calls is given here.

biological target: T1, Aldo-keto reductase family 1 member B1 (Homo sapiens, UniProt P15121); assay: Inhibition of human recombinant AKR1B1 expressed in Escherichia coli BL21(DE3)pLysS using L-idose as substrate by NADPH oxidation based absorbance analysis; settings: not given

SMILES	IC50 [µM]
O=C(O)CN1C(=O)/C(=C/c2cccc(OCCCCc3ccccc3)c2)SC1=S	0.06

biological target: T2, Tyrosine-protein phosphatase non-receptor type 1 (Homo sapiens, UniProt P18031); assay: Inhibition of N-terminal polyHis-tagged human PTP1B1 (1 to 303 residues) expressed in Escherichia coli BL21(DE3)pLysS using pNPP as substrate by spectrophotometric analysis; settings: not given
T2 sequence (P18031 whole entry): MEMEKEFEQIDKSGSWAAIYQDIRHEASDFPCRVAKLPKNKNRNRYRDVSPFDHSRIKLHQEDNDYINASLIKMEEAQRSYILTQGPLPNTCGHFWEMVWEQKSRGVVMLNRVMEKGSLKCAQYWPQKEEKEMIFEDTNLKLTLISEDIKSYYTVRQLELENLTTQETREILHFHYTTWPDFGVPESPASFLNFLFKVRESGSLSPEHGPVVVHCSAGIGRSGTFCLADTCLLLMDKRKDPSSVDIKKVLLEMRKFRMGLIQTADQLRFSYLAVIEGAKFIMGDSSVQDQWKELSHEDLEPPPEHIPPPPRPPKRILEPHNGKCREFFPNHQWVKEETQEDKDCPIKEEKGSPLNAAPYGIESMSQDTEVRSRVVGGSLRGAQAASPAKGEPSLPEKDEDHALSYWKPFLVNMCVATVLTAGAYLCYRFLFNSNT
Method in brief: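 His-tagged human PTP1B (1–303) from E. coli BL21(DE3)pLysS, assayed in 0.075 M β,β-dimethylglutarate pH 7.0 with 1 mM EDTA, 0.1 mM DTT and pNPP. Reaction stopped with 0.1 M KOH; p-nitrophenol read at 400 nm. IC50 from 15–16 inhibitor concentrations in triplicate, normalized to control, fitted by nonlinear regression. Single-point residual activity at 5 µM.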

SMILES	IC50 [µM]
O=C(O)CN1C(=O)/C(=C/c2cccc(OCCCCc3ccccc3)c2)SC1=S	4.3

biological target: T3, Tyrosine-protein phosphatase non-receptor type 2 (Homo sapiens, UniProt P17706); assay: Inhibition of N-terminal polyHis-tagged human recombinant TC-PTPb (1 to 415 residues) expressed in Escherichia coli BL21(DE3)pLysS; settings: not given
T3 sequence (P17706 whole entry): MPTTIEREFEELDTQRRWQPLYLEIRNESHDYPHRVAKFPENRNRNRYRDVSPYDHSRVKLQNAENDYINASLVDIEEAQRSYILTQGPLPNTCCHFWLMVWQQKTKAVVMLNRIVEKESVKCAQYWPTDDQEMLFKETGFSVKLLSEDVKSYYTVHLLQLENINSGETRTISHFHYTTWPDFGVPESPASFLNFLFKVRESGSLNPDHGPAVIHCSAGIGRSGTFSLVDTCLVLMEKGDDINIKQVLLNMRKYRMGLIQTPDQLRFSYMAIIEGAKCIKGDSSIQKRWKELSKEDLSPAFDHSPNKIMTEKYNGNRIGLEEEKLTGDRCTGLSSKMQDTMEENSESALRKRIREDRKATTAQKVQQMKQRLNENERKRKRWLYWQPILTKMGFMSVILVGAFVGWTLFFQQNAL

SMILES	IC50 [µM]
O=C(O)CN1C(=O)/C(=C/c2cccc(OCCCCc3ccccc3)c2)SC1=S	9

biological target: T4, Tyrosine-protein phosphatase non-receptor type 1 (Homo sapiens) (UniProt P18031); assay: Reversible inhibition of N-terminal polyHis-tagged human PTP1B1 (1 to 303 residues) expressed in Escherichia coli BL21(DE3)pLysS using pNPP as substrate pretreated with enzyme for 60 mins followed by 400-fold dilution with buffer containing substrate and measured after 15 mins by spectrophotometric analysis; settings: time 75.0 min
T4 sequence (whole entry): T2 sequence (P18031 whole entry)
Method in brief: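 PTP1B incubated 60 min at 37 °C with saturating inhibitor, then diluted 400-fold into assay buffer containing 2.5 mM pNPP. Stopped after 15 min with 0.2 M KOH; absorbance read at 400 nm. Normalized to enzyme diluted with DMSO; mean ± SEM (n = 3).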

SMILES	inhibition
O=C(O)CN1C(=O)/C(=C/c2cccc(OCCCCc3ccccc3)c2)SC1=S	Active

biological target: T1, Aldo-keto reductase family 1 member B1; assay: Reversible inhibition of human recombinant AKR1B1 expressed in Escherichia coli BL21(DE3)pLysS assessed as recovery of enzyme activity using L-idose as substrate measured after extensive dialysis by NADPH oxidation based absorbance analysis; design: scale not given: the % may be the effect or the level left; settings: not given

SMILES	Activity [%]
O=C(O)CN1C(=O)/C(=C/c2cccc(OCCCCc3ccccc3)c2)SC1=S	> 90

biological target: T2, Tyrosine-protein phosphatase non-receptor type 1; assay: Non-competitive inhibition of N-terminal polyHis-tagged human PTP1B1 (1 to 303 residues) expressed in Escherichia coli BL21(DE3)pLysS assessed as apparent dissociation constant for EI complex using pNPP as substrate by Lineweaver-Burk plot analysis; settings: not given
Method in brief: (§1)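 PTP1B initial pNPP hydrolysis rates measured at seven pNPP concentrations (0.5–25 mM) and at least three inhibitor concentrations, in triplicate. Data fitted to Michaelis–Menten; KM and Vmax dependence on inhibitor analysed by Lineweaver–Burk plots.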

SMILES	Ki [µM]
O=C(O)CN1C(=O)/C(=C/c2cccc(OCCCCc3ccccc3)c2)SC1=S	4.6

biological target: T2, Tyrosine-protein phosphatase non-receptor type 1; assay: Non-competitive inhibition of N-terminal polyHis-tagged human PTP1B1 (1 to 303 residues) expressed in Escherichia coli BL21(DE3)pLysS assessed as apparent dissociation constant for ESI complex using pNPP as substrate by Lineweaver-Burk plot analysis; settings: not given; method in brief: as §1

SMILES	Ki [µM]
O=C(O)CN1C(=O)/C(=C/c2cccc(OCCCCc3ccccc3)c2)SC1=S	4.3

biological target: T1, Aldo-keto reductase family 1 member B1; assay: Mixed non-competitive inhibition of human recombinant AKR1B1 expressed in Escherichia coli BL21(DE3)pLysS assessed as apparent dissociation constant for EI complex using L-idose as substrate by secondary plot analysis; settings: not given
Method in brief: (§2)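 AKR1B1 rates measured at varied L-idose concentrations with and without several inhibitor concentrations, then Lineweaver–Burk analysis. […] Tight binders fitted with the Morrison equation, KM for L-idose taken as 3.8 mM. At least three independent experiments.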

SMILES	Ki [µM]
O=C(O)CN1C(=O)/C(=C/c2cccc(OCCCCc3ccccc3)c2)SC1=S	0.08

biological target: T1, Aldo-keto reductase family 1 member B1; assay: Mixed non-competitive inhibition of human recombinant AKR1B1 expressed in Escherichia coli BL21(DE3)pLysS assessed as apparent dissociation constant for ESI complex using L-idose as substrate by secondary plot analysis; settings: not given; method in brief: as §2

SMILES	Ki [µM]
O=C(O)CN1C(=O)/C(=C/c2cccc(OCCCCc3ccccc3)c2)SC1=S	0.03

biological target: T1, Aldo-keto reductase family 1 member B1; assay: Ratio of Ki for human recombinant AKR1B1 expressed in Escherichia coli BL21(DE3)pLysS assessed as apparent dissociation constant for EI complex to Ki for human recombinant AKR1B1 expressed in Escherichia coli BL21(DE3)pLysS assessed as apparent dissociation constant for ESI complex; settings: not given; method in brief: as §2

SMILES	Ratio Ki
O=C(O)CN1C(=O)/C(=C/c2cccc(OCCCCc3ccccc3)c2)SC1=S	2

tested on: C2C12; assay: Cytotoxicity against mouse C2C12 cells assessed as reduction in cell viability at 20 uM incubated for 24 hrs by MTT assay; assay type: toxicity, cell-based; settings: c2c12, 24 h
Method in brief: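 C2C12 myoblasts were differentiated for 96 h in DMEM with 2% horse serum, then held 24 h in complete medium with 20 µM compound, DMSO vehicle as control. MTT 0.5 mg/mL was added, cells lysed in DMSO, absorbance read, and values normalized to vehicle. Quadruplicate, mean ± SD (n = 4).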

SMILES	Activity
O=C(O)CN1C(=O)/C(=C/c2cccc(OCCCCc3ccccc3)c2)SC1=S	Non-Toxic

biological target: T5, Tyrosine-protein phosphatase non-receptor type 1 (Mus musculus) (UniProt P35821); assay: Inhibition of PTP1B in mouse C2C12 cells assessed as increase in Akt phosphorylation by measuring increase in ratio of pAkt to Akt at 20 uM treated for 15 mins by western blot analysis; assay type: cell-based; settings: not given
T5 sequence (whole entry): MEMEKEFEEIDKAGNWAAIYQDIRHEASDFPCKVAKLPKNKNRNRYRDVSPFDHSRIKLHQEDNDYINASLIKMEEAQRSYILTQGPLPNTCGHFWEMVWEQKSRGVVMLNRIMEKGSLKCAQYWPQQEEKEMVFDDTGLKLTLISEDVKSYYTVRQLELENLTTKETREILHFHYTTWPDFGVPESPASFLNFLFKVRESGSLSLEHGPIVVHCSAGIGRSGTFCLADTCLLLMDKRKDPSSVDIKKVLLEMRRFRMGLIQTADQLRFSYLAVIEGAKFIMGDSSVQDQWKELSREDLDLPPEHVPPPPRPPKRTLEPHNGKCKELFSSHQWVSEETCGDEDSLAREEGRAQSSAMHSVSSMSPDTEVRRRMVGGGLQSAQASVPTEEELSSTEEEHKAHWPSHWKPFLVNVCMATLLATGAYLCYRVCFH
Method in brief: (§3)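 C2C12 cells starved 24 h, then given 10 nM insulin, 20 µM compound, or both, for 15 min. Washed in cold PBS, lysed in 1X Laemmli buffer, run on SDS-PAGE, blotted to PVDF. Probed with antibodies to phospho-Akt and total Akt, with actin as loading control. Bands quantified; triplicate, mean ± SD (n = 3).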

SMILES	inhibition
O=C(O)CN1C(=O)/C(=C/c2cccc(OCCCCc3ccccc3)c2)SC1=S	Active

biological target: T5, Tyrosine-protein phosphatase non-receptor type 1 (Mus musculus); assay: Inhibition of PTP1B in mouse C2C12 cells assessed as potentiation of insulin-induced Akt phosphorylation by measuring increase in ratio of pAkt to Akt at 20 uM treated for 15 mins in presence of insulin by western blot analysis; assay type: cell-based; settings: not given; method in brief: as §3

SMILES	inhibition
O=C(O)CN1C(=O)/C(=C/c2cccc(OCCCCc3ccccc3)c2)SC1=S	Active

tested on: C2C12; assay: Insulin-mimetic activity in mouse C2C12 cells assessed as stimulation of 2-NBDG uptake at 20 uM pretreated with compound for 15 mins followed by 2-NBDG addition and measured after 3 hrs by flow cytometry; assay type: functional, cell-based; settings: time 195.0 min
Method in brief: (§4)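 C2C12 cells serum-starved 24 h, then 15 min with 10 nM insulin, 20 µM compound, or both. Washed, then 3 h in starvation medium containing 40 µM 2-NBDG. Trypsinized, washed, and fluorescence measured by flow cytometry. Quadruplicate; mean fluorescence ± SD.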

SMILES	Activity
O=C(O)CN1C(=O)/C(=C/c2cccc(OCCCCc3ccccc3)c2)SC1=S	Active

tested on: C2C12; assay: Insulin-mimetic activity in mouse C2C12 cells assessed as stimulation of 2-NBDG uptake at 20 uM pretreated with compound and insulin for 15 mins followed by 2-NBDG addition and measured after 3 hrs by flow cytometry; assay type: functional, cell-based; settings: time 195.0 min; method in brief: as §4

SMILES	Activity
O=C(O)CN1C(=O)/C(=C/c2cccc(OCCCCc3ccccc3)c2)SC1=S	Active

tested on: C2C12; assay: Effect on total Akt protein expression in mouse C2C12 cells at 20 uM incubated for 15 mins by SDS-PAGE analysis; assay type: functional, cell-based; settings: not given; method in brief: as §3

SMILES	Activity
O=C(O)CN1C(=O)/C(=C/c2cccc(OCCCCc3ccccc3)c2)SC1=S	inactive

tested on: C2C12; assay: Effect on total Akt protein expression in mouse C2C12 cells at 20 uM incubated for 15 mins in presence of insulin by SDS-PAGE analysis; assay type: functional, cell-based; settings: not given; method in brief: as §3

SMILES	Activity
O=C(O)CN1C(=O)/C(=C/c2cccc(OCCCCc3ccccc3)c2)SC1=S	inactive

tested on: HLE; assay: Cytotoxicity against human HLE cells assessed as reduction in cell viability at 2 uM incubated for 24 to 48 hrs by MTT assay; assay type: toxicity, cell-based; settings: time 24-48 hrs
Method in brief: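 HLE lens epithelial B3 cells in MEM with 20% FBS at 37 °C, exposed 24 and 48 h to compound in 0.05% DMSO. Then 1 h in MTT 0.5 mg/mL in phosphate buffer pH 7.4, formazan dissolved in 0.04 N HCl/isopropanol, absorbance 563 nm. Mean ± SEM of eleven independent measurements; Student's t test versus untreated cells.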

SMILES	Activity
O=C(O)CN1C(=O)/C(=C/c2cccc(OCCCCc3ccccc3)c2)SC1=S	Non-Toxic

biological target: T1, Aldo-keto reductase family 1 member B1; assay: Inhibition of AKR1B1 in human HLE cells assessed as inhibition of glucose-induced sorbitol accumulation at 2 uM incubated for 24 hrs in presence of glucose; assay type: cell-based; settings: not given
Method in brief: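 HLE cells held 24 h in 75 mM D-glucose with or without 2 µM compound; 10 µM sorbinil as reference. Lysates from freeze/thaw and 10,000 × g spin were treated with perchloric acid and neutralized with KOH. Sorbitol assayed and expressed as nmol/mg protein (Bradford). Mean ± SEM of six measurements; one-way ANOVA with Tukey.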

SMILES	inhibition
O=C(O)CN1C(=O)/C(=C/c2cccc(OCCCCc3ccccc3)c2)SC1=S	Active
